Residue numbers refer to the chain shown, from its start.
Experiments:
Type in all cases: cell-based
[1] = target: T1, wild-type Kv4.2/KChIP1b channels (Rattus norvegicus, UniProt Q63881)
T1 sequence (Q63881 1-630): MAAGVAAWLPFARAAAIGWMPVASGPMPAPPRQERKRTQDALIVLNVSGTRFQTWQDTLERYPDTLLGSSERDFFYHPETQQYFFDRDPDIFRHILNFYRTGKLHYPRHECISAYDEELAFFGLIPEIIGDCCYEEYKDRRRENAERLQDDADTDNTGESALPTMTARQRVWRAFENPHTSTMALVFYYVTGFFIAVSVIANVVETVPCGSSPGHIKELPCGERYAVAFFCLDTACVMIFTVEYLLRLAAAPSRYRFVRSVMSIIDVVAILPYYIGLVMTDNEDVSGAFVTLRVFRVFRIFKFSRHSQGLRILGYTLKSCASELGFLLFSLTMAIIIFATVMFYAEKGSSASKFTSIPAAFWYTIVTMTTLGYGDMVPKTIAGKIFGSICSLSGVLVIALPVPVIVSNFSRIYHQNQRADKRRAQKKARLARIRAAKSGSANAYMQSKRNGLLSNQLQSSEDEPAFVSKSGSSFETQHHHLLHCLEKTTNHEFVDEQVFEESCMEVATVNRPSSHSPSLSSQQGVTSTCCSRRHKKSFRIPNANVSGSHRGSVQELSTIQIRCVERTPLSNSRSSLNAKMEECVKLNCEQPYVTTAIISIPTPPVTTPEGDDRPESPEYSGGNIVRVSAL
How it was run: (§1)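 Rat Kv4.2 (WT or QuikChange mutant) RNA co-injected equimolar with KChIP1b, 5–10 ng/oocyte, into Xenopus oocytes held 1–5 d at 17–19 °C. Two-electrode voltage clamp at room temperature in perfused Na/K methanesulfonate HEPES saline, pH 7.4–7.5, with P/−4 or P/−6 leak subtraction. Peak current at +40 mV (from −90 mV) after 10 min of 10 μM AA is expressed relative to pre-AA current. Mean ± SE, n = cells.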

[2] = target: T2, Kv4.2 R311Q mutant channels (co-injected with KChIP1b) (Rattus norvegicus, UniProt Q63881, R311Q); experiment: Two-electrode voltage clamp, R311Q mutant Kv4.2/KChIP1b in Xenopus oocytes; settings: 10 µM AA, 10 min
T2 sequence (Q63881 1-630 R311Q): T1 sequence (Q63881 1-630) with R311Q

[3] = system: Kv1.2/Kv2.1 chimeric channel; experiment: Two-electrode voltage clamp of Kv1.2/2.1 chimera K+ currents in Xenopus oocytes; settings: 10 µM AA
[4] = target: T3, Kv4.2 K318Q mutant channels (co-injected with KChIP1b) (Rattus norvegicus, UniProt Q63881, K318Q); experiment: Two-electrode voltage clamp, K318Q mutant Kv4.2/KChIP1b in Xenopus oocytes
T3 sequence (Q63881 1-630 K318Q): T1 sequence (Q63881 1-630) with K318Q
How it was run: as §1

[5] = read-out: inhibition of the peak K+ current

SMILES: CCCCC/C=C\C/C=C\C/C=C\C/C=C\CCCC(=O)O [AA, arachidonic acid]
- V1/2 of conductance-voltage curve with AA ([1]; 10 µM AA, WT): −13.4 mV
- rightward shift in V1/2 of the conductance-voltage relationship in the presence of AA ([1]; 10 µM AA, WT): +7 mV
- slope factor (k) of Boltzmann fit with AA ([1]; 10 µM AA, WT): 12.1
- decrease in Kv4.2 currents ([1]; 10 µM AA, n = 3, same batch of oocytes as Kv1.2/2.1, +40 mV test potential): 30.7 ± 1.8%
- Kd ([1]; fitted Kd for AA inhibition of peak current, Hill equation, nH = 1, +40 mV, 1 to 300 µM AA, WT): 21.1 µM
- inhibition at 10 µM [1, 5]: 30%
- inhibition of peak K+ current by AA, effect of mutation [2]: did not significantly disrupt the inhibitory effects of AA
- modulation of Kv1.2/2.1 K+ currents by AA [3]: not modulated by AA
- increase in current ([3]; n = 8, +110 mV test potential): 1.1 ± 2.1%
- V1/2 of conductance-voltage curve with AA ([4]; 10 µM AA, K318Q): −8.6 mV
- slope factor (k) of Boltzmann fit with AA ([4]; 10 µM AA, K318Q): 11.3
- inhibition at 10 µM [4, 5]: 12%

From publication PMC3667888 (Channels, 2013)
